In the RNAGym collection of RNA variant scans (doi:10.1126/science.aae0568):
Fewer inactive variants are shown than the library holds.

B1: tRNA (parent)
chain: GUUCCGUUGGCGUAAUGGUAACGCGUCUCCCUCCUAAGGAGAAGACUGCGGGUUCGAGUCCCGUACGGAACG

Variants of: B1
Test: yeast fitness relative to wild type (ratio to wild type); higher = fitter; tRNA-Arg(CCU), competitive growth, 37 C, YPD
How it was run: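 Amplicons of the tRNA-Arg(CCU) gene were sequenced, 100-nucleotide paired-end, from the start population and from each end population of a pooled yeast competition. The competition, in six parallel replicates, lasted 24 hours in YPD at 37°C. Fitness relative to wild type was calculated from changes in genotype frequencies. Genotypes had to have ≥ 100 starting reads, and estimates < 0.5 were set to 0.5.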

Yeast fitness, 0.659:
C11U A45U C66A

Yeast fitness, 0.509:
C11G G18C A21G A40U A70U

Yeast fitness, 0.523:
C11G C24U G68C

Yeast fitness, 0.502:
C11U A21G U59A C62G

Yeast fitness, 0.562:
C11U A45U G58U

Yeast fitness, 0.597:
C11G C30A U47G U53C

Yeast fitness, 0.721:
C11G G56A

Yeast fitness, 0.512:
C11G U54C

Yeast fitness, 0.587:
C11U A20G C22A G23C U28G A43G A57G A70U

Yeast fitness, 0.699:
C11U A43C C66U

Yeast fitness, 0.612:
C11G A36U A40C

Yeast fitness, 1.03:
C11G U13A

Yeast fitness, ≤ 0.5:
C11G G18A G23A C60G
C11U A36C G68C
C11G U19C A40G C66G A69U
C11U C22A C29G C33U U35C A70C
C11A C46U G48A C55U U59A
C11U C24A G68C
C11G C24U C49U
C11U C29G C33U C60U A65U A69U
C11A G52C C66U A69C
C11G C31G A36U
C11G A37U C46U G63U
C11G U32A C33G C34A A57C
C11G C24G C60A G68A
C11G A15C G38C C49G
C11U C31G C46G G52A C66U
C11G C30U C31G C33G A37U U64A
C11G A36U A42G A43C C49U A57U A65C
C11G C29U C34U G51C C66U
C11G A37U
C11G U13C G58C A69U
C11G A14G C24G G67C
C11G G38C C55U C61G
C11A U53A C62G
C11U C27U C31A A42G C49G G51A G68C
C11U A15U A21C C24G C29U A42C U59G G67U
C11G C24U U28C A42G C60U C62G
C11G A42U A43C
C11U A20G G23C C31U C46G A70U
C11U C22U A43C C49U C55G C61U
C11A C62A
C11A U35A C61U C62U C66A
C11U A14U U16C
C11G C24A U28G A36G G63A
C11U C29U A36U C66U G67A
C11A G18A G58A U64C
C11U C24G A57G
C11A C49U C61U
C11G A15C C34U A65C
C11G C24G C27A U28C C66U
C11A U13A C31G A65C
C11G C30U A37C A70U
C11A U26C C29G C31U G48A
C11G A15C C46G U59A
C11U C24U C29G G38A A40C
C11A G17C U47A G68C
C11G A21G C31G
C11U A21C C27G G39C A57C G68U
C11G A21U C24U
C11G C22U A36C G52C C66U
C11G A15U G58U C66A A70C
C11U A15C A36C A37U
C11U A15U G38A G56A
C11U A20U C24U C30U C33A U54A C61G
C11U A42G C62G A69U
C11A U59A G67C A69C
C11A U19G A36G C49A G68C
C11G C34U A42C C66A

Yeast fitness, 0.603:
C11U A21U G41C

Yeast fitness, 0.697:
C11U C31U A40C

Yeast fitness, 0.589:
C11G U59C

Yeast fitness, 0.616:
C11A C62U

Yeast fitness, 0.6:
C11G A40C
C11G G39C

Yeast fitness, 0.535:
C11A C55G

Yeast fitness, 0.662:
C11G A20C G23A G52C C61U

Yeast fitness, 0.551:
C11A G23A G63C

Yeast fitness, 0.599:
C11G U13G

Yeast fitness, 0.632:
C11G C31U G67C

Yeast fitness, 0.979:
C11G G23C A37G A57C

Yeast fitness, 0.54:
C11A G68U

Yeast fitness, 0.717:
C11G G23C A36U G44C G68A
